Results as given in ChEMBL document CHEMBL1152843, “Synthesis of new series of 5,6-dihydro-4H-1,2-oxazines via hetero Diels-Alder reaction and evaluation of antimicrobial activity” (2009).
≈ marks a conversion by molar mass, not a printed value.

Columns and labels:
Assay type in all cases: functional
[1] = tested on: Fusarium verticillioides; experiment: Antifungal activity against Fusarium moniliforme at 20 ug after 48 hrs by cup diffusion method; details: read-out: IZ
Outline: (§1)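 Cup diffusion on 9 cm plates seeded with 1 × 10⁶ cfu of fungi, with spores adjusted to at least 1 × 10⁶ cfu/ml in potato dextrose broth. Compound in DMF was placed in 5 mm agar cups and left 1 h to diffuse. Plates were incubated at 28 °C for 48 h and the inhibition zone read in mm. DMF was the negative control.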

[2] = tested on: Fusarium oxysporum; experiment: Antifungal activity against Fusarium oxysporum at 20 ug after 48 hrs by cup diffusion method; details: read-out: IZ; outline: as §1
[3] = tested on: Aspergillus flavus; experiment: Antifungal activity against Aspergillus flavus after 48 hrs by cup diffusion method
[4] = tested on: Aspergillus niger; experiment: Antifungal activity against Aspergillus niger after 48 hrs by cup diffusion method
[5] = tested on: Fusarium verticillioides; experiment: Antifungal activity against Fusarium moniliforme after 48 hrs by cup diffusion method
[6] = tested on: Fusarium oxysporum; experiment: Antifungal activity against Fusarium oxysporum after 48 hrs by cup diffusion method
[7] = tested on: Klebsiella pneumoniae; experiment: Antibacterial activity against Klebsiella pneumoniae […] at 20 ug after 24 hrs by cup diffusion method; details: read-out: IZ
Outline: (§2)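 Agar cup diffusion. Plates of sterile medium in 9 cm dishes were seeded with 1 × 10⁵ cfu of bacteria, with the suspension adjusted to at least 1 × 10⁵ cfu/ml in nutrient broth. Compound in DMF was placed in 5 mm cups and pre-diffused for 1 h. Plates were incubated at 37 °C for 24 h and the inhibition zone measured in mm. DMF served as negative control.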

[8] = tested on: Escherichia coli; experiment: Antibacterial activity against Escherichia coli MTCC 443 at 20 ug after 24 hrs by cup diffusion method; details: MTCC 443, 24 h, read-out: IZ; outline: as §2
[9] = tested on: Pseudomonas aeruginosa; experiment: Antibacterial activity against Pseudomonas aeruginosa MTCC 1688 at 20 ug after 24 hrs by cup diffusion method; details: MTCC 1688, 24 h, read-out: IZ; outline: as §2
[10] = tested on: Staphylococcus aureus; experiment: Antibacterial activity against Staphylococcus aureus MTCC 737 at 20 ug after 24 hrs by cup diffusion method; details: MTCC 737, 24 h, read-out: IZ; outline: as §2
[11] = tested on: Escherichia coli; experiment: Antibacterial activity against Escherichia coli MTCC 443 after 24 hrs by cup diffusion method; details: MTCC 443, 24 h
[12] = tested on: Klebsiella pneumoniae; experiment: Antibacterial activity against Klebsiella pneumoniae […] after 24 hrs by cup diffusion method
[13] = tested on: Pseudomonas aeruginosa; experiment: Antibacterial activity against Pseudomonas aeruginosa MTCC 1688 after 24 hrs by cup diffusion method; details: MTCC 1688, 24 h
[14] = tested on: Staphylococcus aureus; experiment: Antibacterial activity against Staphylococcus aureus MTCC 737 after 24 hrs by cup diffusion method; details: MTCC 737, 24 h
[15] = tested on: Aspergillus flavus; experiment: Antifungal activity against Aspergillus flavus at 20 ug after 48 hrs by cup diffusion method; details: read-out: IZ; outline: as §1
[16] = tested on: Aspergillus niger; experiment: Antifungal activity against Aspergillus niger at 20 ug after 48 hrs by cup diffusion method; details: read-out: IZ; outline: as §1

Compound | zone of inhibition at 20 µg/disc [1] [mm] | zone of inhibition at 20 µg/disc [2] [mm] | MIC [3] [µg/mL] | MIC [4] [µg/mL] | MIC [5] [µg/mL] | MIC [6] [µg/mL] | zone of inhibition at 20 µg/disc [7] [mm] | zone of inhibition at 20 µg/disc [8] [mm] | zone of inhibition at 20 µg/disc [9] [mm] | zone of inhibition at 20 µg/disc [10] [mm] | MIC [11] [µg/mL] | MIC [12] [µg/mL] | MIC [13] [µg/mL] | MIC [14] [µg/mL] | zone of inhibition at 20 µg/disc [15] [mm] | zone of inhibition at 20 µg/disc [16] [mm]
COc1ccc(C2=NOC(CO)CC2)cc1OC (configuration not stated) | 10.8 | 16.5 | 40 (≈ 159 µM) | 40 (≈ 159 µM) | 35 (≈ 139 µM) | 30 (≈ 119 µM) | 14.5 | 8.5 | 10.5 | 7.66 | 35 (≈ 139 µM) | 25 (≈ 99.5 µM) | 20 (≈ 79.6 µM) | 20 (≈ 79.6 µM) | 8.5 | 7.83
CCOC(=O)C1CCC(c2ccc(C)c(C)c2)=NO1 (configuration not stated) | 16.7 | 19.8 | 15 (≈ 57.4 µM) | 20 (≈ 76.5 µM) | 25 (≈ 95.7 µM) | 15 (≈ 57.4 µM) | 16.7 | 13.5 | 12.8 | 17.8 | 20 (≈ 76.5 µM) | 15 (≈ 57.4 µM) | 20 (≈ 76.5 µM) | 10 (≈ 38.3 µM) | 12.7 | 11.5
CCOC(=O)C1CCC(c2ccc3c(c2)CCC3)=NO1 (configuration not stated) | 32.8 | 36.5 | 10 (≈ 36.6 µM) | 15 (≈ 54.9 µM) | 20 (≈ 73.2 µM) | 10 (≈ 36.6 µM) | 13.5 | 10.7 | 13.4 | 18.7 | 30 (≈ 110 µM) | 25 (≈ 91.5 µM) | 20 (≈ 73.2 µM) | 20 (≈ 73.2 µM) | 28.5 | 26.7
Cc1ccc(C2=NOC(Cc3ccc4c(c3)OCO4)CC2)cc1C (configuration not stated) | 22.8 | 25.3 | 10 (≈ 30.9 µM) | 15 (≈ 46.4 µM) | 20 (≈ 61.8 µM) | 10 (≈ 30.9 µM) | 15.5 | 11.5 | 11 | 21.3 | 30 (≈ 92.8 µM) | 20 (≈ 61.8 µM) | 20 (≈ 61.8 µM) | 15 (≈ 46.4 µM) | 18.8 | 15.7
Cc1ccc(C2=NOC(CCl)CC2)cc1 (configuration not stated) | 17.7 | 20.8 | 15 (≈ 67.1 µM) | 15 (≈ 67.1 µM) | 10 (≈ 44.7 µM) | 15 (≈ 67.1 µM) | 16.5 | 15.7 | 11.5 | 16.7 | 20 (≈ 89.4 µM) | 15 (≈ 67.1 µM) | 15 (≈ 67.1 µM) | 10 (≈ 44.7 µM) | 14.5 | 13.8
c1cc2c(cc1CC1CCC(c3ccc4c(c3)CCC4)=NO1)OCO2 (configuration not stated) | 21.5 | 26.7 | 15 (≈ 44.7 µM) | 20 (≈ 59.6 µM) | 20 (≈ 59.6 µM) | 15 (≈ 44.7 µM) | 16.5 | 11.5 | 21.5 | 15.7 | 25 (≈ 74.5 µM) | 15 (≈ 44.7 µM) | 15 (≈ 44.7 µM) | 10 (≈ 29.8 µM) | 20.7 | 18.7
COc1ccc(C2=NOC(CCl)CC2)cc1OC (configuration not stated) | 26.5 | 28.7 | 15 (≈ 55.6 µM) | 20 (≈ 74.1 µM) | 15 (≈ 55.6 µM) | 10 (≈ 37.1 µM) | 17 | 13.8 | 9.83 | 17.8 | 20 (≈ 74.1 µM) | 10 (≈ 37.1 µM) | 15 (≈ 55.6 µM) | 10 (≈ 37.1 µM) | 20.8 | 18.7
COc1ccc(C2=NOC(C#N)CC2)cc1OC (configuration not stated) | 12.8 | 15.5 | 35 (≈ 142 µM) | 35 (≈ 142 µM) | 30 (≈ 122 µM) | 30 (≈ 122 µM) | 7.75 | 10.5 | 24.5 | 15.5 | 25 (≈ 102 µM) | 15 (≈ 60.9 µM) | 10 (≈ 40.6 µM) | 15 (≈ 60.9 µM) | 10.5 | 11.5
Cc1ccc(C2=NOC(CO)CC2)cc1 (configuration not stated) | 15.8 | 19.8 | 30 (≈ 146 µM) | 35 (≈ 171 µM) | 30 (≈ 146 µM) | 25 (≈ 122 µM) | 19.8 | 8.83 | 10.8 | 7.5 | 35 (≈ 171 µM) | 30 (≈ 146 µM) | 25 (≈ 122 µM) | 25 (≈ 122 µM) | 12.5 | 11.5
COc1ccc(C2=NOC(CO)CC2)cc1 (configuration not stated) | 17.6 | 19.5 | 35 (≈ 158 µM) | 40 (≈ 181 µM) | 35 (≈ 158 µM) | 30 (≈ 136 µM) | 15.5 | 10.7 | 16.7 | 10.8 | 35 (≈ 158 µM) | 25 (≈ 113 µM) | 20 (≈ 90.4 µM) | 20 (≈ 90.4 µM) | 7.83 | 8.66
COc1ccc(C2=NOC(Cc3ccc4c(c3)OCO4)CC2)cc1 (configuration not stated) | 12.8 | 16.8 | 40 (≈ 123 µM) | 35 (≈ 108 µM) | 35 (≈ 108 µM) | 35 (≈ 108 µM) | 19.7 | 21.8 | 31.8 | 21.7 | 25 (≈ 76.8 µM) | 15 (≈ 46.1 µM) | 20 (≈ 61.5 µM) | 15 (≈ 46.1 µM) | 9.66 | 10.7
ClCC1CCC(c2ccc3c(c2)CCC3)=NO1 (configuration not stated) | 34.5 | 38.5 | 10 (≈ 40 µM) | 15 (≈ 60.1 µM) | 20 (≈ 80.1 µM) | 10 (≈ 40 µM) | 25.8 | 11.8 | 34.5 | 13.5 | 20 (≈ 80.1 µM) | 15 (≈ 60.1 µM) | 15 (≈ 60.1 µM) | 10 (≈ 40 µM) | 32.8 | 28.8
